This is an account of results in article PMC2216779 (The Journal of General Physiology, 1993).

Molecules are shown by their SMILES. Values joined by “and” are separate entries in the source; they are usually repeats but may differ in a detail not shown here. Identical values can stand only once. Like-named read-outs stand apart in the source and are kept apart here.

The subject of test [1] is residual chloride transport in DIDS-C human red blood cells. The test can be described thus: 36Cl- efflux in DIDS-C cells. It counts as cell-based.
The subject of test [2] is band 3 protein, DIDS binding site. The conditions noted are these: cited from earlier work.
Test [3] deals with chloride conductance of the human red cell membrane. In words: Conductance studies of net. It counts as cell-based. The conditions noted are these: 16 µM DIDS; calculated from Bennekou and Stampe (1988) data.
Test [4] has as its target T1, chloride transport in human red blood cells; capnophorin (band 3 or AE1) (Homo sapiens, UniProt P02730).
T1 sequence (P02730 1-911): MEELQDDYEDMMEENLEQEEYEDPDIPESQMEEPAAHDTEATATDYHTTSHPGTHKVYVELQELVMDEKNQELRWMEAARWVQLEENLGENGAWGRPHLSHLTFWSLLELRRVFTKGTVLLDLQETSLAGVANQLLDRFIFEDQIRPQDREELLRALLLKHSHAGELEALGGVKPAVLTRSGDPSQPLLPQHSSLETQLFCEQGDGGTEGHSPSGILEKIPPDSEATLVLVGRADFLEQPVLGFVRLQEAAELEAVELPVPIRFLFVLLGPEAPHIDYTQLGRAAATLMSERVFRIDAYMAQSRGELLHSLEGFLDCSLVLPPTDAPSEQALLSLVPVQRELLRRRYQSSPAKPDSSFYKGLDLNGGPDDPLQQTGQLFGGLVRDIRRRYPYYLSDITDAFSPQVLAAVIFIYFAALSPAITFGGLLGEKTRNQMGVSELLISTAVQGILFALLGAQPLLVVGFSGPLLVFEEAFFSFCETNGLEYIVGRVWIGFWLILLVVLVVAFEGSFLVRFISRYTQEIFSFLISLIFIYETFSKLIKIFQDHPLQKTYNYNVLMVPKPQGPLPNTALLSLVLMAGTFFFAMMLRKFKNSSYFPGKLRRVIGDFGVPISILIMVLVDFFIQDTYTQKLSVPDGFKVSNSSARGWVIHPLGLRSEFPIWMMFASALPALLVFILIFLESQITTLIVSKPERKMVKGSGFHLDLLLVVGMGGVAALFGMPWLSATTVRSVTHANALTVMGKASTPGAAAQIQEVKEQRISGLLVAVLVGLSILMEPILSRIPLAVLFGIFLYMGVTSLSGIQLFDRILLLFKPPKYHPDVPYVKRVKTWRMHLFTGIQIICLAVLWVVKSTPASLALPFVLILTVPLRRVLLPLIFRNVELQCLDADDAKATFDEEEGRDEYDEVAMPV
In words: 36Cl- efflux. The conditions noted are these: 38C. The format is cell-based. In a few lines: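 Fresh heparinized human blood washed four times in medium A (150 mM KCl, 0.5–2 mM KH2PO4, pH 7.2), buffy coat removed. Covalent labelling: ~50% hematocrit, 50 µM DIDS, 38°C, 45 min, then washes in medium A. Cells loaded with 3.7–18.5 kBq 36Cl per ml suspension and packed. Tracer efflux measured at 38°C, pH 7.2, by Millipore-Swinnex filtration or continuous flow tube. Rate constant taken from extracellular radioactivity over time, corrected for trapped isotope.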

Test [5] relates to chloride conductance of the human red cell membrane. The conditions noted are these: ref Bennekou and Stampe (1988); cited from earlier work.
The target of test [6] is human erythrocyte anion transporter. To be noted: read-out: Dissociation constant of DNDS binding, ref Frohlich (1982), cited from earlier work.

Turning to `O=S(=O)(O)c1cc(N=C=S)ccc1C=Cc1ccc(N=C=S)cc1S(=O)(=O)O` [DIDS, 4,4'-diisothiocyanostilbene-2,2'-disulfonic acid], in test [1] (covalent DIDS + 50 µM DIDS in flux medium, 38C, pH 7.2, n = 15), the “Chloride flux in DIDS-CR cells” value is 0.60 [SD -- 0,16] pmol cm-2 s-1. Also, in test [2] (0C, ref Janas et al., 1989), the “Half-time for irreversible DIDS binding” value was ~ 3 h. Moreover, in test [2] (38C, ref Janas et al., 1989), the “Time constant 1/k of irreversible DIDS binding” value is listed as 2.2 rain. For the same compound, in test [3], the “Reduction of conductive component of chloride efflux” value is listed as 96.4% and the “Reduction of conductive component of chloride efflux, fold” value is reported as 28 times. In test [4] (50 µM DIDS, 45 min, n = 10), the “Chloride efflux after DIDS binding procedure performed once” value is 96.3 [SD-+ 8.1] pmol cm-2 s-1 and the “Chloride efflux after DIDS binding procedure performed twice” value is 94.1 [SD ~ 11.0] pmol cm-2 s-1. For the same compound, the “Irreversible inhibition of chloride transport by maximum covalent DIDS binding” value in test [4] (DIDS-C cells vs control cells, pH 7.2) worked out at 99.8%. The “Chloride self-exchange flux in DIDS-C cells” value in test [4] (covalently bound DIDS, pH 7.2, n = 30) is 106 pmol cm-2 s-1 and 106 (SD + 17) pmol cm-2 s-1. Moreover, in test [4] (found experimentally), the “Half-time for chloride tracer efflux in DIDS-C cells” value worked out at 29 s. The “Inhibition of conductive flow of chloride” value in test [5] is ~ 100%.
Turning to `O=S(=O)(O)c1cc(N=C=S)ccc1CCc1ccc(N=C=S)cc1S(=O)(=O)O` [H2DIDS, 4,4'-diisothiocyano-dihydrostilbene-2,2'-disulfonic acid], the “Rate of binding to the DIDS binding site relative to DIDS” value in test [2] (0C, ref Shami, Rothstein, and Knauf, 1978) is reported as “binds much faster than DIDS”.
Regarding `CC(C)[C@@H]1NC(=O)[C@H](C)OC(=O)[C@@H](C(C)C)NC(=O)[C@@H](C(C)C)OC(=O)[C@H](C(C)C)NC(=O)[C@H](C)OC(=O)[C@@H](C(C)C)NC(=O)[C@@H](C(C)C)OC(=O)[C@H](C(C)C)NC(=O)[C@H](C)OC(=O)[C@@H](C(C)C)NC(=O)[C@@H](C(C)C)OC1=O` [valinomycin], the “Effect on initial 36Cl influx rate” value in test [1] (valinomycin 1 µM, extracellular chloride < 1 mM) is “no detectable effect”.
On to `O=[N+]([O-])c1ccc(C=Cc2ccc([N+](=O)[O-])cc2S(=O)(=O)O)c(S(=O)(=O)O)c1` [DNDS, 4,4'-dinitrostilbene-2,2'-disulfonate], for which the Kd in test [6] (0C) was 0.084 µM; in test [6] (10C), 0.086 µM; in test [6] (20C), 0.09 µM.
